From PubChem BioAssay
Values without a mark were called inactive.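 Rule for the calls: active = viability at or below 30% in both replicate assays; inconclusive = viability at or below 30% in just one of the two assays; inactive = the rest.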

Experiment: HUVEC growth inhibition – cell-based, human, primary screen (AID 575);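 note: 100% = median of untreated cell wells with 0.1% DMSO on each plate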
Settings: HUVEC proliferation, CellTiter-Glo luminescence, 72 h; at 10 µM; active compounds read low
Procedure, shortened: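 Test system: primary human umbilical vein endothelial cells; medium: endothelial basal medium with 2% FBS plus growth supplements; dosing: 10 µM compound only; times: 72 h treatment at 37 °C; signal: CTG luminescence; read-out: % viability relative to median vehicle-well signal on each plate; control set: vehicle and MePR control wells; plate: 384-well, collagen-coated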

Row | SMILES | viability
1 | CC[N+](C)(C)c1cccc(O)c1 | 81.1%
2 | NC(Cc1ccc(Oc2ccc(O)cc2)cc1)C(=O)O (stereo not given) | 107%
3 | COCCN(C(=O)CCC(=O)Nc1ccccn1)C(C(=O)NC1CCCC1)c1ccc(OC)cc1 (stereo not given) | 94.6%
4 | Cc1ncc([N+](=O)[O-])n1CC(O)CCl (stereo not given) | 108%
5 | CCCCOc1ccc(CC(=O)NO)cc1 | 97%
6 | Nc1ccc2cn[nH]c2c1 | 82.2%
7 | CCC(=NC(C)c1ccccc1)c1c(O)n(C)c(=O)n(C)c1=O (stereo not given) | 72.8%
8 | C[C@]12C[C@H](O)[C@H]3[C@@H](CCC4=CC(=O)CC[C@@]43C)[C@@H]1CC[C@@H]2C(=O)CO | 105%
9 | OCCOCCN1CCN(C(c2ccccc2)c2ccc(Cl)cc2)CC1 (stereo not given) | 90.1%
10 | Cn1cc(NC(=O)c2cc(NC(=O)c3cc(NC=O)cn3C)cn2C)cc1C(=O)NCCC(=N)N | 90.6%
11 | Cn1c(SCC(=O)N2CCOCC2)nnc1-c1cnccn1 | 101%
12 | CC(=O)C1=C(O)C(=O)N(Cc2cccnc2)C1c1ccccc1 (stereo not given) | 97.8%
13 | Cc1cccc(Nc2ccccc2C(=O)O)c1C | 65.7%
14 | CCOC(=O)c1c(NCc2ccc3c(c2)OCO3)c2ccccc2[nH]c1=O | 100%
15 | C[C@]12CC[C@H]3[C@@H](CCC4=CC(=O)CC[C@@]43C)[C@@H]1CC[C@@H]2C(=O)CO | 56.6%
16 | COc1ccc2cc([C@H](C)C(=O)O)ccc2c1 | 111%
17 | CCC(NC(C)C)C(O)c1ccc(O)c2[nH]c(=O)ccc12 (stereo not given) | 107%
18 | COc1cc2nc(N3CCN(C(=O)C4CCCO4)CC3)nc(N)c2cc1OC (stereo not given) | 98.5%
19 | CN1Cc2c(N)cccc2C(c2ccccc2)C1 (stereo not given) | 106%
20 | C[C@H]1C[C@H]2[C@@H]3CCC4=CC(=O)C=C[C@]4(C)[C@@]3(Cl)[C@@H](O)C[C@]2(C)[C@@]1(O)C(=O)CO | 91.4%

Row | SMILES | viability
21 | C[C@]12CC[C@@H]3c4ccc(O[C@@H]5O[C@H](C(=O)O)[C@@H](O)[C@H](O)[C@H]5O)cc4CC[C@H]3[C@@H]1C[C@@H](O)[C@@H]2O | 89.5%
22 | Cc1c(C(=O)O)sc2ncn(C)c(=O)c12 | 100%
23 | O=c1ccc(S(=O)(=O)N2CCC(Cc3ccccc3)CC2)c[nH]1 | 111%
24 | CCn1cc(C(=O)O)c(=O)c2cnc(N3CCNCC3)nc21 | 96.5%
25 | Nc1nnc(-c2cccc(Cl)c2Cl)c(N)n1 | 103%
26 | O=C(O)CCCCCCC1C(=O)NC(=O)N1CCC(O)C1CCCCC1 (stereo not given) | 79.8%
27 | COc1ccc(CN(CCN(C)C)c2ccccn2)cc1 | 97.4%
28 | O=C(NCC1CCCCN1)c1cc(OCC(F)(F)F)ccc1OCC(F)(F)F (stereo not given) | 91.8%
29 | c1ccc2nc(-c3nc4ccccc4[nH]3)ccc2c1 | 55.2%
30 | CCCC(=O)Nc1ncnc2c1ncn2[C@@H]1O[C@@H]2COP(=O)(O)O[C@H]2[C@H]1OC(=O)CCC | 109%
31 | COc1cc(OC)c(NC(=O)c2ccco2)cc1Cl | 92.1%
32 | O=S(=O)(c1ccc(OCC(O)CN2CCC(Cc3ccccc3)CC2)cc1)N1CCOCC1 (stereo not given) | 73.4%
33 | C/C(N)=C(/C#N)C(=O)COC(=O)CCSc1ccccc1 | 84.4%
34 | CCCC(=O)O[C@]1(C(=O)COC(C)=O)CC[C@H]2[C@@H]3C[C@H](F)C4=CC(=O)C=C[C@]4(C)[C@@]3(F)[C@@H](O)C[C@@]21C | 96.9%
35 | Cn1c(-c2ccccc2)cc(=O)c2ccccc21 | 102%
36 | Cc1cccc(C)c1NC(=O)C1CCCCN1C (stereo not given) | 104%
37 | CCC(NC(C)C)C(O)c1ccc(O)c(O)c1 (stereo not given) | 105%
38 | C=C(c1cccc2ccccc12)P(=O)(O)O | 104%
39 | COC(=O)CSc1nc(C)c(C(C)=O)cc1C#N | 111%
40 | C[C@]12CC[C@@H]3c4ccc(O)cc4CC[C@H]3[C@@H]1CC[C@@H]2OC(=O)CCC(=O)O | 99.3%
